The values below come from ChEMBL document CHEMBL2417518, “Vinyl sulfone-based peptidomimetics as anti-trypanosomal agents: design, synthesis, biological and computational evaluation” (J Med Chem, 2013).

A short description of series [1]: Selectivity for bloodstream form of Trypanosoma brucei brucei MITat1.1 over human HL60 cells. Also noted: species or system HL-60. In outline:
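Both were measured by seeding at 2×10^5 cells/ml with varying inhibitor concentrations, reading absorbance at 540 and 595 nm, and comparing to inhibitor-free controls.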

Series [2] deals with Trypanosoma brucei brucei. The experiment in a line: Antitrypanosomal activity against bloodstream form of Trypanosoma brucei brucei MITat1.1 after 6 to 8 hrs by Alamar Blue assay. Particulars: in the assay text read “after 24 hrs” for “after 6 to 8 hrs”. Type of series: functional, organism-based. In outline:
(§1)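 T. b. brucei MITat1.1 cultured in HMI-9 with 10% heat-inactivated FBS, subcultured 1:10 every 24 h to stay in log phase, 37°C, 5% CO2. Seeded at 2×10^5 cells/ml with varying inhibitor concentrations or DMSO alone. Alamar Blue added after 6-8 h, total incubation 24 h. Absorbance read at 540 and 595 nm. EC50 from 4-parameter logistic fit of percent inhibition versus controls.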

For series [3], the system named is HL-60. The series can be described thus: Cytotoxicity against human HL60 cells after 48 hrs by Alamar Blue assay. In kind it is cell-based. Conditions: hl-60, 48 h. A digest of the protocol:
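HL-60 cells grown in RPMI-1640 with 10% heat-inactivated FBS, penicillin/streptomycin and 2 mM L-glutamine, 37°C, 5% CO2. Seeded at 2×10^5 cells/ml with varying inhibitor concentrations or DMSO alone. Alamar Blue added after 30-32 h, total incubation 48 h. Absorbance read at 540 and 595 nm. EC50 derived from percent signal inhibition versus inhibitor-free controls.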

The test system of series [4] is Trypanosoma brucei brucei. The series can be described thus: Antitrypanosomal activity against bloodstream form of Trypanosoma brucei brucei MITat1.1 assessed as increase in multinucleate cells at 0.78 uM after 24 hrs by epifluorescence microscopy relative to untreated control. Type of series: functional, organism-based. A digest of the protocol:
(§2)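 Trypanosomes exposed to the stated concentration at 37°C for 24 h, then fixed 10 min at 37°C in 3% (w/v) paraformaldehyde (final). Washed in PBS with 15 mM sodium azide, then in water, and settled on poly-L-lysine coated coverslips. Kinetoplast/nucleus counts and morphology scored by epifluorescence microscopy against an untreated control.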

The subject of series [5] is Trypanosoma brucei brucei. The experiment in a line: Antitrypanosomal activity against bloodstream form of Trypanosoma brucei brucei MITat1.1 assessed as bigeye phenotype at 0.78 uM after 24 hrs by epifluorescence microscopy relative to untreated control. Type of series: functional, organism-based. In outline:
as §2

Series [6] deals with Trypanosoma brucei brucei. The series can be described thus: Antitrypanosomal activity against bloodstream form of Trypanosoma brucei brucei MITat1.1 after 24 hrs by Alamar Blue assay. For orientation: The colour change of resazurin is a common sign of viable cells or microbes.
Series [7] relates to Trypanosoma brucei brucei. The series can be described thus: Antitrypanosomal activity against bloodstream form of Trypanosoma brucei brucei MITat1.1 assessed as bigeye phenotype at 55.6 uM after 24 hrs by epifluorescence microscopy relative to untreated control. Type of series: functional, organism-based. In outline:
as §2

Series [8] relates to Trypanosoma brucei brucei. The series can be described thus: Antitrypanosomal activity against bloodstream form of Trypanosoma brucei brucei MITat1.1 assessed as increase in multinucleate cells at 55.6 uM after 24 hrs by epifluorescence microscopy relative to untreated control. In kind it is functional, organism-based. A digest of the protocol: as §2
For series [9], the system named is Trypanosoma brucei brucei. The experiment in a line: Antitrypanosomal activity against bloodstream form of Trypanosoma brucei brucei. In kind it is functional, organism-based. A digest of the protocol:
as §1

The source made the active and inactive calls. The calls are words filed in the database; no cut-off is given here.

Regarding `CC(C)(C)OC(=O)NCCCC[C@@H](/C=C/C(=O)c1ccccc1)NC(=O)[C@H](Cc1ccccc1)NC(=O)OCc1ccccc1`, in [1], the Selectivity ratio is more than 67.1. For the same compound, in series [2], the Activity result is “Dose-dependent effect” and the EC50 (in general, the concentration needed to bring the measured effect to its halfway point) worked out at 820 nM. In series [3], the Activity result is recorded as “Toxic”.

In the case of `Cc1ccc(S(=O)(=O)NCCCC[C@@H](/C=C/S(=O)(=O)c2ccccc2)NC(=O)[C@H](Cc2ccccc2)NC(=O)OCc2ccccc2)cc1`, the Selectivity ratio in series [1] is given as more than 220. In [2], the Activity result is “Dose-dependent effect” and the EC50 is 250 nM.

As to `CC(C)(C)OC(=O)NCCCC[C@@H](/C=C/S(=O)(=O)c1ccc2ccccc2c1)NC(=O)[C@H](Cc1ccccc1)NC(=O)OCc1ccccc1`, in [1], the Selectivity ratio is given as more than 53.4. For the same compound, in series [2], the Activity entry is “Dose-dependent effect” and the EC50 is 1030 nM.

As to `O=C(N[C@@H](Cc1ccccc1)C(=O)N[C@H](/C=C/S(=O)(=O)c1ccccc1)CCCCNS(=O)(=O)c1cccc2ccccc12)OCc1ccccc1`, the result in series [4] was Active. In addition, the Selectivity ratio in series [1] was more than 785.7. Moreover, in series [2], the Activity result was “Dose-dependent effect” and the EC50 worked out at 70 nM. Moreover, in [5], the result was Active.

Take `CC(C)(C)OC(=O)NCCCC[C@@H](CCS(=O)(=O)c1ccccc1)NC(=O)[C@H](Cc1ccccc1)NC(=O)OCc1ccccc1`: in series [1], the Selectivity ratio is more than 2.1. The Activity result in [2] is “Dose-dependent effect”. Moreover, it took 26400 nM to reach a half-maximal effect in series [6] (EC50).

On to `CC(C)(C)OC(=O)NCCCC[C@@H](/C=C/S(=O)(=O)c1ccccc1)NC(=O)[C@@H]1CCCN1C(=O)OCc1ccccc1`, for which the Selectivity ratio in [1] is listed as more than 5.7. For the same compound, in series [2], the Activity result was “Dose-dependent effect”. The EC50 in [6] turned out to be 9960 nM.

As for `Cl.NCCCC[C@@H](/C=C/S(=O)(=O)c1ccccc1)NC(=O)[C@H](Cc1ccccc1)NC(=O)OCc1ccccc1`, in series [1], the Selectivity ratio is more than 2.4. Besides, in series [2], the Activity result is “Dose-dependent effect” and the EC50 worked out at 22400 nM.

For `CC(C)C[C@H](NC(=O)OCc1ccccc1)C(=O)N[C@H](/C=C/S(=O)(=O)c1ccccc1)CCCCNC(=O)OC(C)(C)C`, in series [1], the Selectivity ratio was more than 46.6. Further, in [2], the Activity result is “Dose-dependent effect” and the EC50 was found to be 1180 nM.

Turning to `CC(C)(C)OC(=O)NCCCC[C@@H](/C=C/S(=O)(=O)c1cccc2ccccc12)NC(=O)[C@H](Cc1ccccc1)NC(=O)OCc1ccccc1`, the Selectivity ratio in series [1] is reported as more than 80.1. Besides, the Activity entry in series [2] was “Dose-dependent effect”. For the same compound, the EC50 in [6] stood at 680 nM.

In the case of `CC(C)(C)OC(=O)NCCCC[C@@H](/C=C/S(=O)(=O)c1ccccc1)NC(=O)[C@H](Cc1ccccc1)NC(=O)OCc1ccccc1`, the Selectivity ratio in [1] was more than 83. Also, in series [2], the Activity result is “Dose-dependent effect”. Besides, in series [6], the midpoint of the response, the EC50, lay at 660 nM.

For `COc1cc(Br)c(S(=O)(=O)NCCCC[C@@H](/C=C/S(=O)(=O)c2ccccc2)NC(=O)[C@H](Cc2ccccc2)NC(=O)OCc2ccccc2)cc1OC`, the Selectivity ratio in series [1] was more than 177.4. Besides, in series [2], the Activity result is “Dose-dependent effect” and the midpoint of the response, the EC50, lay at 310 nM.

As for `CN1CCN(C(=O)N[C@@H](Cc2ccccc2)C(=O)N[C@H](/C=C/S(=O)(=O)c2ccccc2)CCc2ccccc2)CC1` [K-777], the Selectivity ratio in series [1] was more than 9.9. Also, the outcome in series [7] and in series [8] was Active. Moreover, in series [2], the Activity result was “Dose-dependent effect”. This compound showed an EC50 in [6] of 5560 nM. The midpoint of inhibition in [9], the IC50, lay at 100 nM.
